Calls of active or inactive are those of the source. The rule behind the calls is not given here.
How the values were obtained:
[1] = target: Vascular endothelial growth factor receptor 1 (Homo sapiens) (UniProt P17948); assay: Inhibition of human Flt1 at 0.5 uM relative to control
SK-MEL-28 = assay: Cytotoxicity against human SK-MEL-28 cells after 48 hrs by SRB assay; format: functional; details: SK-MEL-28, 48 h
In short: (§1)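 NCI-60 panel; cells grown in RPMI 1640 with 5% FBS and 2 mM L-glutamine, plated at 5000–40 000 cells/well by doubling time, preincubated 24 h (37 °C, 5% CO2). Drug added at five concentrations, 1-log steps from 10−4 to 10−8 M, for 48 h. Fixed with TCA, stained with 0.4% SRB, absorbance read at 515 nm. Percent growth computed against time-zero and untreated controls; GI50, TGI and LC50 derived.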

[2] = target: Ephrin type-A receptor 7 (Homo sapiens) (UniProt Q15375); assay: Inhibition of human EPHA7 at 0.5 uM relative to control
IGROV-1 = assay: Cytotoxicity against human IGROV1 cells after 48 hrs by SRB assay; format: functional; details: IGROV-1, 48 h; in short: as §1
M14 = assay: Cytotoxicity against human M14 cells after 48 hrs by SRB assay; format: functional; details: M14, 48 h; in short: as §1
BT-549 = assay: Cytotoxicity against human BT549 cells after 48 hrs by SRB assay; format: functional; details: BT-549, 48 h; in short: as §1
[3] = target: Fibroblast growth factor receptor 4 (Homo sapiens) (UniProt P22455); assay: Inhibition of human FGFR4 at 0.5 uM relative to control
[4] = target: Mitogen-activated protein kinase kinase kinase 7 (Homo sapiens) (UniProt O43318); assay: Inhibition of human TAK1 at 0.5 uM relative to control
UACC-257 = assay: Cytotoxicity against human UACC257 cells after 48 hrs by SRB assay; format: functional; details: UACC-257, 48 h
In short: (§2)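 NCI-60 panel, five doses at 1-log steps from 10−4 to 10−8 M. Cells grown in RPMI 1640 with 5% FBS and 2 mM L-glutamine, seeded at 5000–40 000 cells/well and preincubated 24 h. Tz plates were TCA-fixed at drug addition. Drug exposure 48 h at 37 °C, then TCA fixation, 0.4% SRB stain and absorbance at 515 nm. GI50 taken from percent growth relative to Tz and control.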

[5] = target: Fibroblast growth factor receptor 3 (Homo sapiens) (UniProt P22607); assay: Inhibition of human FGFR3 at 0.5 uM relative to control
U-251 = assay: Cytotoxicity against human U251 cells after 48 hrs by SRB assay; format: functional; details: U-251, 48 h; in short: as §2
[6] = target: Tyrosine-protein kinase ABL1 (Homo sapiens) (UniProt P00519); details: at 0.5 µM
[7] = target: Vascular endothelial growth factor receptor 3 (Homo sapiens) (UniProt P35916); assay: Inhibition of human Flt4 at 0.5 uM relative to control
SNB-19 = assay: Cytotoxicity against human SNB19 cells after 48 hrs by SRB assay; format: functional; details: SNB-19, 48 h; in short: as §1
[8] = target: Ephrin type-A receptor 3 (Homo sapiens) (UniProt P29320); assay: Inhibition of human EPHA3 at 0.5 uM relative to control
[9] = target: Mitogen-activated protein kinase kinase kinase kinase 5 (Homo sapiens) (UniProt Q9Y4K4); assay: Inhibition of human KHS at 0.5 uM relative to control
SK-MEL-2 = assay: Cytotoxicity against human SK-MEL-2 cells after 48 hrs by SRB assay; format: functional; details: SK-MEL-2, 48 h; in short: as §1
[10] = Potency index, ratio of sorafenib GI50 to test compound GI50 for human prostate cancer cells; format: functional, Prostate cancer cell
In short: (§3)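 GI50 is the concentration giving 50% reduction in net protein increase relative to control. Potency index is the reference-drug GI50 divided by the test-compound GI50.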

[11] = Potency index, ratio of test compound LC50 to sunitinib LC50 for human renal cancer cells; format: functional, Renal cancer cell
SR = assay: Cytotoxicity against human SR cells after 48 hrs by SRB assay; format: functional; in short: as §1
Homo sapiens [12] = species: Homo sapiens; assay: Inhibition of human PDGFR at 0.5 uM relative to control
MDA-MB-468 = assay: Cytotoxicity against human MDA-MB-468 cells after 48 hrs by SRB assay; format: functional; details: MDA-MB-468, 48 h; in short: as §1
SNB-75 = assay: Cytotoxicity against human SNB75 cells after 48 hrs by SRB assay; format: functional; details: SNB-75, 48 h; in short: as §1
[13] = Potency index, ratio of sunitinib GI50 to test compound GI50 for human breast cancer cells; format: functional, Breast cancer cell; in short: as §3
MOLT-4 = assay: Cytotoxicity against human MOLT4 cells after 48 hrs by SRB assay; format: functional; details: MOLT-4, 48 h; in short: as §1
NCI-H522 = assay: Cytotoxicity against human NCI-H522 cells after 48 hrs by SRB assay; format: functional; details: NCI-H522, 48 h; in short: as §1
HCT-116 = assay: Cytotoxicity against human HCT116 cells after 48 hrs by SRB assay; format: functional; details: HCT-116, 48 h; in short: as §1
MDA-MB-231 = assay: Cytotoxicity against human MDA-MB-231 cells after 48 hrs by SRB assay; format: functional; details: MDA-MB-231, 48 h; in short: as §1
Homo sapiens [14] = species: Homo sapiens; assay: Inhibition of human DDR at 0.5 uM relative to control
NCI-H460 = assay: Cytotoxicity against human NCI-H460 cells after 48 hrs by SRB assay; format: functional; details: NCI-H460, 48 h; in short: as §1
SN12C = assay: Cytotoxicity against human SN12C cells after 48 hrs by SRB assay; format: functional; in short: as §1
SK-MEL-5 = assay: Cytotoxicity against human SK-MEL-5 cells after 48 hrs by SRB assay; format: functional; details: SK-MEL-5, 48 h; in short: as §1
[15] = read-out: LC50 (the source's name)

Fibroblast growth factor receptor 3 (Homo sapiens), sequence (P22607 23-806 limits assumed): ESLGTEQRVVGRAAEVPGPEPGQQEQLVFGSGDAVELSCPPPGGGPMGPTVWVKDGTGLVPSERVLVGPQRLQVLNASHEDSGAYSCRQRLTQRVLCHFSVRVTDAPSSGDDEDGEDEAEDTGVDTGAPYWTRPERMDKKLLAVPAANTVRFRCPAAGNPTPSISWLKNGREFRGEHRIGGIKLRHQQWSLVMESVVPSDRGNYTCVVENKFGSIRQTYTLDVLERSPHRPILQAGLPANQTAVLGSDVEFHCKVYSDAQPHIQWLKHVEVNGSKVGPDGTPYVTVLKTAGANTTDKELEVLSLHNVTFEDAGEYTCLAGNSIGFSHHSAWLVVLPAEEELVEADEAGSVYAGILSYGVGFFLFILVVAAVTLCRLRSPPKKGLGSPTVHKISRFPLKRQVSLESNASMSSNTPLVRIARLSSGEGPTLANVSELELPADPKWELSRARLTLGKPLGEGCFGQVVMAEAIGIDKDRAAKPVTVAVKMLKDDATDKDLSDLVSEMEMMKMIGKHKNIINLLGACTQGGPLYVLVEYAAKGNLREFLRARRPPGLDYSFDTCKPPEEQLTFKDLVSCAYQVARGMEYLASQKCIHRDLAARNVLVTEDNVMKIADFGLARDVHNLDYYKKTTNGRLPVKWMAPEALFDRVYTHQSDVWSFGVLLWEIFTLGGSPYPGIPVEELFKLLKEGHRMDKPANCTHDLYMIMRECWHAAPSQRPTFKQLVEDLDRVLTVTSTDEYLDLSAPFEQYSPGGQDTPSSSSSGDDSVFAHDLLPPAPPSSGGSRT
Vascular endothelial growth factor receptor 3 (Homo sapiens), sequence (P35916 whole entry): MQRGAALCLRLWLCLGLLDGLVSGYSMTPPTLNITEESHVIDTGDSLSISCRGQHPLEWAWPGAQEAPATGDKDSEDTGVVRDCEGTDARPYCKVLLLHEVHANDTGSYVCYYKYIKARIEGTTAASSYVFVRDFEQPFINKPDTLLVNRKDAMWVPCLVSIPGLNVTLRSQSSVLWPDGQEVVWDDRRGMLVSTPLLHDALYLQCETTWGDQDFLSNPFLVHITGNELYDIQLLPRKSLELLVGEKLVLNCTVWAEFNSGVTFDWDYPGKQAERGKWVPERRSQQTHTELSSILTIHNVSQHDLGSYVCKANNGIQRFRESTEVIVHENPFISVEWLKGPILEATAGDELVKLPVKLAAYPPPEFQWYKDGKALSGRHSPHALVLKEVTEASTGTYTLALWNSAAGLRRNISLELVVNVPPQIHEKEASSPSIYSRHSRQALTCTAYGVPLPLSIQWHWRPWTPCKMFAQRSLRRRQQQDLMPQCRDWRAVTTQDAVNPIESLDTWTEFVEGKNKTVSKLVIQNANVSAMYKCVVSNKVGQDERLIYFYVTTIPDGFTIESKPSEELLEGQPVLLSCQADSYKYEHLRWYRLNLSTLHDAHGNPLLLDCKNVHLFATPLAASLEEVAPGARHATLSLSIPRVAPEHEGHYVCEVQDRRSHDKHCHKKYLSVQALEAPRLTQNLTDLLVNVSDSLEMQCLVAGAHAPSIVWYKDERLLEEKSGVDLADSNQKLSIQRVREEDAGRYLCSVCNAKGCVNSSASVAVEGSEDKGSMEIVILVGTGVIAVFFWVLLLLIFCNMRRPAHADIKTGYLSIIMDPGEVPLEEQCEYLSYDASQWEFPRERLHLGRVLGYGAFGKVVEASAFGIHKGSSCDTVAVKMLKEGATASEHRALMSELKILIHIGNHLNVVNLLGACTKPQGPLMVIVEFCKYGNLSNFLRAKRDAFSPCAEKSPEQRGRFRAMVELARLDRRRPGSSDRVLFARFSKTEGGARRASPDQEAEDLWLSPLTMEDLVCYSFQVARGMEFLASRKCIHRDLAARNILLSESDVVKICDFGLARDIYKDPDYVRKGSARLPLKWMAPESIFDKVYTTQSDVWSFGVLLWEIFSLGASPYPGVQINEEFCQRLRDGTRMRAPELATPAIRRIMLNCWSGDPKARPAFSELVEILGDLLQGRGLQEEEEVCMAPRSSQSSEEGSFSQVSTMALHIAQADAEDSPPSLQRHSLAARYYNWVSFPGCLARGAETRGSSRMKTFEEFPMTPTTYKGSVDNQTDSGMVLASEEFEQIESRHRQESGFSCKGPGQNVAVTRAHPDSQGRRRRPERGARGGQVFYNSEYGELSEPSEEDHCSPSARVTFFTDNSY
Ephrin type-A receptor 3 (Homo sapiens), sequence (P29320 whole entry): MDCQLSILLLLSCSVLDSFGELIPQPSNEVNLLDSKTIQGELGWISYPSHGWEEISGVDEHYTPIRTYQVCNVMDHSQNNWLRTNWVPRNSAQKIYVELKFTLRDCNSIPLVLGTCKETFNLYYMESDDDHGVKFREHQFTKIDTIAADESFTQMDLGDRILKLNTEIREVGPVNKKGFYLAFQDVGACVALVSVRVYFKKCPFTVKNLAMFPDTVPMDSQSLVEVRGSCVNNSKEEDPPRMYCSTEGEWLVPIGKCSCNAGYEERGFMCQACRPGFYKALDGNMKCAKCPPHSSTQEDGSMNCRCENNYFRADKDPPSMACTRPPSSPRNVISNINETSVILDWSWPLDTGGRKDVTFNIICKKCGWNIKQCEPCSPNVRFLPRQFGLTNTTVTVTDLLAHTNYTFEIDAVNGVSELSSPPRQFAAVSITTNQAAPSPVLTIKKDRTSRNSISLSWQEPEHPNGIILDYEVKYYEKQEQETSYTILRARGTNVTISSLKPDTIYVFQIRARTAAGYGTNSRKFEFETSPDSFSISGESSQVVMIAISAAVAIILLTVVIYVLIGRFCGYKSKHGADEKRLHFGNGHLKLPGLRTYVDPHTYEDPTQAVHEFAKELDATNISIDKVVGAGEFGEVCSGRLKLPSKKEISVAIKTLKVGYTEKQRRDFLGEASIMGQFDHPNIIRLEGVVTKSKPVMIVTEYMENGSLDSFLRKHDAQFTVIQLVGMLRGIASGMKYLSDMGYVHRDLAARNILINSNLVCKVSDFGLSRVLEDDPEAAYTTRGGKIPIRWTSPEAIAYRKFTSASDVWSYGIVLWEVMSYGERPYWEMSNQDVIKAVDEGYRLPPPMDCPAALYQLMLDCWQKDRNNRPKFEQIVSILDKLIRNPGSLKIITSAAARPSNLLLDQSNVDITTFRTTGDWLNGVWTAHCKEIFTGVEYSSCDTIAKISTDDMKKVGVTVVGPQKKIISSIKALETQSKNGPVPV
Ephrin type-A receptor 7 (Homo sapiens), sequence (Q15375 28-998 limits assumed): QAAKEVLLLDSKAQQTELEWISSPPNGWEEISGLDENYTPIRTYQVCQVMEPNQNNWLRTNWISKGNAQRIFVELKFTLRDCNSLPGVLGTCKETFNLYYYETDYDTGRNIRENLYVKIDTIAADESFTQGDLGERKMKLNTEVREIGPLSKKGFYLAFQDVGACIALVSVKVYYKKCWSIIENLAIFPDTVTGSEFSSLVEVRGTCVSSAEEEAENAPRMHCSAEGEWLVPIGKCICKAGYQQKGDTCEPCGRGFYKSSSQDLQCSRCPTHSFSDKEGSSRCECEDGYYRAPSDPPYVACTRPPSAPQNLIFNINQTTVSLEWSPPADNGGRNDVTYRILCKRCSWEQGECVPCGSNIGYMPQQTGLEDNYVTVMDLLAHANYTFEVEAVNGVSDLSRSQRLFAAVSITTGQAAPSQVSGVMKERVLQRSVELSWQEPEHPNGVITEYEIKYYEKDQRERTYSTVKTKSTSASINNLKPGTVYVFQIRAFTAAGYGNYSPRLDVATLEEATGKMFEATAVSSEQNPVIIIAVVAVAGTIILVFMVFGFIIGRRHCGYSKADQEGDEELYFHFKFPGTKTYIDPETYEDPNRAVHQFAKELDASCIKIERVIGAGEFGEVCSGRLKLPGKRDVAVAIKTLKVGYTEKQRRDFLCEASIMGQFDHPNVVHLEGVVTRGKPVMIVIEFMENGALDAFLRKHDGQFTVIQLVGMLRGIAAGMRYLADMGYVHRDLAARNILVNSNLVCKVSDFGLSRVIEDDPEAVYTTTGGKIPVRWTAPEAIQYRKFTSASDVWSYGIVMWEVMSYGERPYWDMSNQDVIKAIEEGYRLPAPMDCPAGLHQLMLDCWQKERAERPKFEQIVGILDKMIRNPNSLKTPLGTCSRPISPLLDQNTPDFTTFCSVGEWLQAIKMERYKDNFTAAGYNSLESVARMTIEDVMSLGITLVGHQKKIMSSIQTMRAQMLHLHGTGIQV
Fibroblast growth factor receptor 4 (Homo sapiens), sequence (P22455 22-802 limits assumed): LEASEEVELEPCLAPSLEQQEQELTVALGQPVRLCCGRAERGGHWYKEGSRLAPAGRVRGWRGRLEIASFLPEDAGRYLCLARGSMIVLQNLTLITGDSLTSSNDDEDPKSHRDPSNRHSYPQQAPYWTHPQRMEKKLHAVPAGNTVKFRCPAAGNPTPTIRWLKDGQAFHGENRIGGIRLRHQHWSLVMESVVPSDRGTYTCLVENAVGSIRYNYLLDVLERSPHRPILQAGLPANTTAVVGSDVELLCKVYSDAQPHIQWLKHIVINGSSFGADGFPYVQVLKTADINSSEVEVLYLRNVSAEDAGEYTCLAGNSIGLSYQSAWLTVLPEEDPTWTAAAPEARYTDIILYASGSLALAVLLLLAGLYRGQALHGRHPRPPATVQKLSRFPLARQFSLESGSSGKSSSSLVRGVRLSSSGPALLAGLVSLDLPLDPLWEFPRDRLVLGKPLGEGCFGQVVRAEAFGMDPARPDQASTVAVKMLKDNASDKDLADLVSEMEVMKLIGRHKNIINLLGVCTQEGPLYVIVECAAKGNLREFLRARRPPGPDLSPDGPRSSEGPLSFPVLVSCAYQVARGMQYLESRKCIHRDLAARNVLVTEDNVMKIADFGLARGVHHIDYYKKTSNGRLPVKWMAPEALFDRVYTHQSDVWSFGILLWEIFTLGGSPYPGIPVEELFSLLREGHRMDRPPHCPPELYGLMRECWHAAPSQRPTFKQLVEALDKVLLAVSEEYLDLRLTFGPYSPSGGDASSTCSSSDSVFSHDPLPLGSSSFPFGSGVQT

Compound: COc1cc2ncnc(Oc3ccc(NC(=O)Nc4ccc(CN5CCOCC5)c(C(F)(F)F)c4)c4ccccc34)c2cc1OC
- inhibition [1]: Active
- GI50 (SK-MEL-28): 0.89 µM
- TGI (SK-MEL-28): 4.79 µM
- CC50 (SK-MEL-28; [15]): 42.7 µM
- inhibition [2]: Active
- GI50 (IGROV-1): 0.52 µM
- TGI (IGROV-1): 3.63 µM
- CC50 (IGROV-1; [15]): > 100 µM
- GI50 (M14): 0.95 µM
- TGI (M14): 4.57 µM
- CC50 (M14; [15]): 26.9 µM
- GI50 (BT-549): 1.15 µM
- TGI (BT-549): 7.41 µM
- CC50 (BT-549; [15]): 34.7 µM
- inhibition [3]: > 96%
- inhibition [4]: Active
- GI50 (UACC-257): 0.79 µM
- TGI (UACC-257): 3.98 µM
- CC50 (UACC-257; [15]): 47.9 µM
- inhibition [5]: > 96%
- GI50 (U-251): 1.05 µM
- TGI (U-251): 3.98 µM
- CC50 (U-251; [15]): 27.5 µM
- inhibition [6]: Active
- inhibition [7]: Active
- GI50 (SNB-19): 2.57 µM
- TGI (SNB-19): 14.1 µM
- CC50 (SNB-19; [15]): 43.6 µM
- inhibition [8]: Active
- inhibition [9]: Active
- GI50 (SK-MEL-2): 1.48 µM
- TGI (SK-MEL-2): 13.8 µM
- CC50 (SK-MEL-2; [15]): > 100 µM
- RatioGI50 [10]: 1.6
- RatioLC50 [11]: 1.3
- GI50 (SR): 0.69 µM
- TGI (SR): 5.37 µM
- CC50 (SR; [15]): > 100 µM
- inhibition (Homo sapiens [12]): Active
- GI50 (MDA-MB-468): 0.23 µM
- TGI (MDA-MB-468): 2.82 µM
- CC50 (MDA-MB-468; [15]): 72.4 µM
- GI50 (SNB-75): 1.05 µM
- TGI (SNB-75): 13.8 µM
- CC50 (SNB-75; [15]): 38.9 µM
- RatioGI50 [13]: 5 - 7.7
- GI50 (MOLT-4): 0.19 µM
- TGI (MOLT-4): 1.82 µM
- CC50 (MOLT-4; [15]): > 100 µM
- GI50 (NCI-H522): 0.31 µM
- TGI (NCI-H522): 3.8 µM
- CC50 (NCI-H522; [15]): > 100 µM
- GI50 (HCT-116): 0.79 µM
- TGI (HCT-116): 2.57 µM
- CC50 (HCT-116; [15]): 7.08 µM
- GI50 (MDA-MB-231): 1.15 µM
- TGI (MDA-MB-231): 7.94 µM
- CC50 (MDA-MB-231; [15]): 42.7 µM
- inhibition (Homo sapiens [14]): Active
- GI50 (NCI-H460): 1.41 µM
- TGI (NCI-H460): 4.27 µM
- CC50 (NCI-H460; [15]): 25.7 µM
- GI50 (SN12C): 0.29 µM
- TGI (SN12C): 1.86 µM
- CC50 (SN12C; [15]): 13.2 µM
- GI50 (SK-MEL-5): 0.45 µM
- TGI (SK-MEL-5): 2.69 µM
- CC50 (SK-MEL-5; [15]): 17 µM

From ChEMBL document CHEMBL4028913, “Discovery of Novel Potent VEGFR-2 Inhibitors Exerting Significant Antiproliferative Activity against Cancer Cell Lines” (J Med Chem, 2018)
